From ChEMBL document CHEMBL1135976, “Antimalarial activity of yingzhaosu A analogues” (J Med Chem, 2002) come the findings set out here.

One data set has as its system Plasmodium falciparum. Nature of the data set: In vitro antimalarial activity against Plasmodium falciparum. It counts as functional, organism-based. A digest of the protocol:
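Chloroquine-sensitive P. falciparum FCR-3 strain cultured in vitro. EC50 was determined.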

Data set [1] deals with FM3A. The data set can be described thus: Effective concentration against mouse mammary FM3A cells. It is filed as ADME, cell-based. A digest of the protocol: (§1)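 Mouse mammary tumor FM3A cells in culture served as the mammalian cytotoxicity counterscreen. EC50 was determined; where no activity was found at 10 μM, percent growth inhibition at that concentration was given.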

Data set [2] in a line: Selectivity as the ratio of EC50 value for FM3A cells to that of Plasmodium falciparum. It counts as functional. An outline of the steps: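 Selectivity was taken as the mean EC50 in FM3A cells divided by the mean EC50 against P. falciparum FCR-3.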
The test system of data set [3] is FM3A. The data set can be described thus: Percent inhibition of growth against mouse mammary FM3A cells. It is filed as cell-based. Further details: concentration or dose not given beside the values. An outline of the steps: as §1
For data set [4], the system named is Mus musculus. Nature of the data set: Mice survival days reported after intramuscular administration. It is filed as ADME, organism-based. The following applies: in vivo, im. An outline of the steps:
(§2)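 P. berghei NK 65 strain in mice, five per group. Compounds in olive oil were given ip or im once daily on days 0–3, starting on the day of infection. Parasitemia was read on day 4 from Giemsa-stained tail blood smears, counting 1×10^4 erythrocytes per film, and suppression calculated against DMSO sham-treated infected controls. Survival was recorded in days. Values are means of five mice, one test.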

In a further data set the test system is Plasmodium berghei. The data set can be described thus: Antimalarial activity against Plasmodium berghei infected mice (Mus musculus) after intramuscular administration at a dose 100 mg/kg/day. The following applies: im. It is filed as ADME, organism-based. Further details: route intramuscular. A digest of the protocol:
as §2

Data set [5] relates to Mus musculus. Nature of the data set: Mice survival days reported after intraperitoneal administration. It counts as ADME, organism-based. As to conditions: in vivo, ip. An outline of the steps:
as §2

Consider `CC12CCC[C@H](C1)C(C)(CI)O2` (some centres not stated), for which the EC50 with Plasmodium falciparum is 1000 nM; with FM3A [1], more than 48 µM. Moreover, in data set [2], the Selectivity was more than 48. Further, the Inhibition in the data set with FM3A [3] turned out to be 0%.
The corresponding values for `COC12CCC[C@@H](C1)C(I)C(C)(C)OO2` (some centres not stated) are 15000 nM, more than 64 µM, more than 4 and 10%.
On to `CCOC(=O)C(I)C12CCCC(C1)C(C)(C)OO2` (configuration not stated), for which the half-maximal effective concentration (EC50) with Plasmodium falciparum is 11 nM; with FM3A [1], 3.1 µM. Moreover, the Survival with Mus musculus [4] worked out at 9.8 days; in the data set with Mus musculus [5], 6.5 days. Besides, testing at 100 mg/kg in the data set with Plasmodium berghei gave an inhibition of 80%. In addition, the Selectivity in data set [2] is 282.
For the molecule `CC1(C)OOC2(CI)CCCC1C2` (configuration not stated), the figures for the EC50 in the data set with Plasmodium falciparum and in the data set with FM3A [1] were 40 nM and 68 µM, respectively. Besides, the Survival in the data set with Mus musculus [4] was determined as 9.6 days; in the data set with Mus musculus [5] it was 7 days. Moreover, 100 mg/kg produced 99% inhibition in the data set with Plasmodium berghei. The Selectivity in data set [2] came out at 1700.
In the case of `COC12C[C@H](CC[C@@H]1C)C(C)(CI)OO2` (some centres not stated), the half-maximal effective concentration (EC50) is 2000 nM in the data set with Plasmodium falciparum and more than 54 µM with FM3A [1]. Also, the Selectivity in data set [2] was more than 27. Further, the Inhibition in the data set with FM3A [3] turned out to be 8%.
The corresponding values for `COC12CCC[C@H](CC(C)(CI)OO1)C2` (some centres not stated) are 2500 nM, more than 80 µM, more than 32 and 6%.
The corresponding values for `CC12CCC[C@@H](C1)C(C)(CI)OO2` (some centres not stated) are 13 nM, more than 84 µM, more than 6462 and 10%.
The corresponding values for `CC1(CI)C[C@H]2CCCCC2O1` (some centres not stated) are 120000 nM, more than 210 µM, more than 2 and 34%.
Take `COC12CCC[C@@H](C1)C(C)(CI)OO2` (some centres not stated): the EC50 was 1700 nM in the data set with Plasmodium falciparum and more than 70 µM with FM3A [1]. The Selectivity in data set [2] is more than 41. The Inhibition in the data set on FM3A [3] was found to be 19%.
In the case of `CC1(C)OC2(CI)CCCC1C2` (configuration not stated), the EC50 with Plasmodium falciparum was 5800 nM; in the data set on FM3A [1], more than 84 µM. Besides, the Selectivity in data set [2] is recorded as more than 14. This molecule also had an Inhibition in the data set on FM3A [3] of 10%.
The corresponding values for `CC1(CI)C[C@H]2CCCC(C2)OO1` (some centres not stated) are 3000 nM, more than 96 µM, more than 32 and 47%.
In the case of `CC1(CI)C[C@H]2CCCC[C@@H]2OO1` (relative stereo), the EC50 was found to be 1500 nM in the data set on Plasmodium falciparum and 66 µM with FM3A [1]. The Selectivity in data set [2] was determined as 44.
Regarding `C[C@@H]1CC[C@H]2[C@@H](C)C(=O)O[C@@H]3O[C@@]4(C)CC[C@@H]1[C@]32OO4` [ARTEMISININ], the Selectivity in data set [2] turned out to be 1000.
